Source: PubChem BioAssay
Hits are enriched below; roughly 1.9% of the tested compounds scored in any of these assays.
CHRM4 agonist: CHRM4 agonism in calcium assay | 360,000 tested, 0.14% active | CHO-K1 hM4/Gqi5, Fluo-8 calcium fluorescence; vehicle 0%, full acetylcholine response 100% | AID 624127 | P08173 | activation, % at 3 µM;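 active = activation above the run mean over all test wells plus 3 SD, cut at about 32% in these data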;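 also: peak over basal fluorescence ratio per well then scaled between controls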
Target sequence (P08173 whole entry, looked up): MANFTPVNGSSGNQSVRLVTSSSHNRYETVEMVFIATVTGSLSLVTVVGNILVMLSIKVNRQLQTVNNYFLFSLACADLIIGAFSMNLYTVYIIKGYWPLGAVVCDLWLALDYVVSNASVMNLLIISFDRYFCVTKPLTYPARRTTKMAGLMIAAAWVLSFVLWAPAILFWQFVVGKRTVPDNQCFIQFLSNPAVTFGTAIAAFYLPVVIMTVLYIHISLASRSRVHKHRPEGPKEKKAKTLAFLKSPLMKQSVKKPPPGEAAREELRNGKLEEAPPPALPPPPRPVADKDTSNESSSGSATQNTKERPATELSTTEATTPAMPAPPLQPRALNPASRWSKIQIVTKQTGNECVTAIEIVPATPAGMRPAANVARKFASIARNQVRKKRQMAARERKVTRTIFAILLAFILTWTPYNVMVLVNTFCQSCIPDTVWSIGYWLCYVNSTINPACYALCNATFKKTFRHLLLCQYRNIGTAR
CHRM4 antagonist: CHRM4 antagonism in calcium assay; P08173; AID 624125; CHO-hM4 cells, ACh EC80, Fluo-8 calcium fluorescence; 360,000 tested, 0.73% active; inhibition, % at 3 µM;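 active = inhibition above its plate's cutoff, the mean inhibition of sample wells plus 3 SD, cut at about 27% in these data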
M5 ag: CHRM5 agonism in calcium assay | P08912 | CHO-K1 hM5 cells, Fluo-8 calcium fluorescence; 0% DMSO wells, 100% maximal acetylcholine response | activation, % at 3 µM | 360,000 tested, 0.19% active | AID 624037;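 active = activation above the run's mean over test compounds plus 3 SD, cut at about 23% in these data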;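 also: signal is peak over basal fluorescence ratio across the kinetic read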
CHRM5 PAM: positive allosteric modulators of human muscarinic M5 receptor. P08912. CHO-K1 hM5, Fluo-8 calcium, ACh EC20 PAM; 0% = ACh EC20, 100% = ACh EC100. activation, % at 3 µM. 360,000 tested, 0.3% active;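 active = activation above the run cutoff, the mean activation of all test compounds plus 3 SD, cut at about 18% in these data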
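System: CHO-K1 cell line with stable human muscarinic M5 receptor expression | Also added: EC20 acetylcholine as agonist stimulus | Compound: One concentration, 3 µM final (nominal) | Timing: Fluo-8 loading 80 min at 37 °C plus 30 min room temperature | Measured by: Fluo-8 calcium dye fluorescence, kinetic read | Read-out basis: % activation, ACh-normalized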
CHRM4 PAM: positive allosteric modulators of human muscarinic M4 receptor; P08173; CHO-K1 hM4/Gqi5, Fluo-8 calcium fluorescence, ACh EC20; 0% = ACh EC20, 100% = maximal ACh; activation, % at 3 µM; 360,000 tested, 0.4% active; AID 624126;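 active = activation above its plate's cutoff, the mean activation of sample wells plus 3 SD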
M5 antag: blocks acetylcholine activation of human M5 receptor | AID 624040 | CHO-hM5 cells, Fluo-8 calcium fluorescence, ACh EC80 | 360,000 tested, 0.59% active | P08912 | inhibition, % at 3 µM;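 active = inhibition above a per-plate cutoff, the mean of that plate's test compounds plus 3 SD, cut at about 27% in these data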
Numbers stand for hits; ! = a repeat was not active.

CC(NC1=NCCS1)c1ccccc1 (stereo unspecified) was read as CHRM4 agonist inactive, CHRM4 antagonist inactive, M5 ag inactive, CHRM5 PAM inactive, CHRM4 PAM inactive and M5 antag inactive.
Screening COc1ccc(OC)c(-n2c(O)c(C=Nc3c(C)n(C)n(-c4ccccc4)c3=O)c(=O)[nH]c2=S)c1 returned CHRM4 agonist inactive, CHRM4 antagonist inactive, M5 ag inactive, CHRM5 PAM inactive, CHRM4 PAM inactive and M5 antag inactive.
N/C(=N/[N+](=O)[O-])N1CCN(C(=O)c2ccc(Cl)cc2)CC1 was read as CHRM4 agonist inactive, CHRM4 antagonist inactive, M5 ag inactive, CHRM5 PAM inactive, CHRM4 PAM inactive and M5 antag inactive.
For BrCC(Br)C1CCC(Br)C(Br)C1 (stereo unspecified) the results were CHRM4 agonist inactive, CHRM4 antagonist inactive, M5 ag inactive, CHRM5 PAM inactive, CHRM4 PAM inactive and M5 antag inactive.
For O=c1nc(/C=C/c2ccc(Cl)cc2Cl)cc(C(F)(F)F)[nH]1 the results were CHRM4 agonist inactive, CHRM4 antagonist inactive, M5 ag inactive, CHRM5 PAM inactive, CHRM4 PAM inactive and M5 antag inactive.
Screening CC(C)(C)c1ccc(CSc2cnn(C(C)(C)C)c(=O)c2Cl)cc1 returned CHRM4 agonist inactive, CHRM4 antagonist inactive, M5 ag inactive, CHRM5 PAM inactive, CHRM4 PAM inactive and M5 antag 27.8.
[O-]c1ccccc1-[n+]1c(-c2ccccc2)cc(-c2ccccc2)cc1-c1ccccc1 was read as CHRM4 agonist inactive, CHRM4 antagonist inactive, M5 ag inactive, CHRM5 PAM inactive, CHRM4 PAM inactive and M5 antag inactive.
Cc1ccccc1-[n+]1c(-c2ccccc2)cc(-c2ccccc2)cc1-c1ccccc1 was read as CHRM4 agonist inactive, CHRM4 antagonist 78.3, M5 ag inactive, CHRM5 PAM inactive, CHRM4 PAM inactive and M5 antag 41.5.
Screening CCC(=NCc1ccco1)c1c(O)n(-c2ccc(Cl)cc2)c(=O)[nH]c1=O returned CHRM4 agonist inactive, CHRM4 antagonist inactive, M5 ag inactive, CHRM5 PAM 26, CHRM4 PAM inactive and M5 antag inactive.
`CCCNC(=O)c1c(N)n(Cc2ccc3c(c2)OCO3)c2nc3ccccc3nc12` gave CHRM4 agonist inactive, CHRM4 antagonist inactive, M5 ag inactive, CHRM5 PAM inactive, CHRM4 PAM inactive and M5 antag inactive.
For O=C1C2CCCN2C(c2cccnc2)N1c1ccc(Cl)cc1 (stereo unspecified) the results were CHRM4 agonist inactive, CHRM4 antagonist inactive, M5 ag inactive, CHRM5 PAM inactive, CHRM4 PAM 29.7 and M5 antag inactive.
`CC(C)(C)P(=O)(N1CCOCC1)N1CCOCC1` gave CHRM4 agonist inactive, CHRM4 antagonist inactive, M5 ag inactive, CHRM5 PAM inactive, CHRM4 PAM inactive and M5 antag inactive.
For COc1ccc(CC(C)NCCC(c2ccccc2)c2ccccc2)cc1 (stereo unspecified) the results were CHRM4 agonist inactive, CHRM4 antagonist inactive, M5 ag inactive, CHRM5 PAM inactive, CHRM4 PAM inactive and M5 antag inactive.
Cc1ccc2nsnc2c1-n1c(C)nc2ccccc2c1=O was read as CHRM4 agonist inactive, CHRM4 antagonist inactive, M5 ag inactive, CHRM5 PAM inactive, CHRM4 PAM 30 and M5 antag inactive.
Screening COc1cccc(C(c2nnnn2-c2c(C)cccc2C)N2CCC(n3c(=O)[nH]c4ccccc43)CC2)c1OC (stereo unspecified) returned CHRM4 agonist inactive, CHRM4 antagonist inactive, M5 ag inactive, CHRM5 PAM inactive, CHRM4 PAM inactive and M5 antag inactive.
`CCOP(=S)(NN(Cc1ccccc1)C(=O)c1ccccc1)OCC` gave CHRM4 agonist inactive, CHRM4 antagonist inactive, M5 ag inactive, CHRM5 PAM inactive, CHRM4 PAM inactive and M5 antag inactive.
Oc1ccccc1-[n+]1c(-c2ccccc2)cc(-c2ccccc2)cc1-c1ccccc1 was read as CHRM4 agonist inactive, CHRM4 antagonist 27.6, M5 ag inactive, CHRM5 PAM inactive, CHRM4 PAM inactive and M5 antag inactive.
CN1C(=O)CCC2(C)C1=CCC1C2CCC2(C)C1CCC2(C)O (stereo unspecified) was read as CHRM4 agonist inactive, CHRM4 antagonist inactive, M5 ag inactive, CHRM5 PAM 18.2, CHRM4 PAM inactive and M5 antag inactive.
For CCCC[n+]1cc(/N=C(\[O-])OC)on1 the results were CHRM4 agonist inactive, CHRM4 antagonist inactive, M5 ag inactive, CHRM5 PAM 36, CHRM4 PAM inactive and M5 antag inactive.
For COc1ccc(C(=O)CC2(CC(=O)c3ccc(OC)cc3)C(=O)N(C)C(=O)N(C)C2=O)cc1 the results were CHRM4 agonist inactive, CHRM4 antagonist inactive, M5 ag inactive, CHRM5 PAM inactive, CHRM4 PAM inactive and M5 antag inactive.
Screening O=C(Cn1ccc2ccccc2c1=O)NCC(=O)N1CCC2(CC1)OCCO2 returned CHRM4 agonist inactive, CHRM4 antagonist inactive, M5 ag inactive, CHRM5 PAM inactive, CHRM4 PAM inactive and M5 antag inactive.
For CCCCn1c(=O)c(C(=O)Nc2ncccc2C)c(O)c2ccccc21 the results were CHRM4 agonist 33.4, CHRM4 antagonist inactive, M5 ag inactive, CHRM5 PAM inactive, CHRM4 PAM inactive and M5 antag inactive.
For CN1C(=O)N(C)C(=O)C2(Cc3c(ccc4ccccc34)N(C)C2)C1=O the results were CHRM4 agonist inactive, CHRM4 antagonist inactive, M5 ag inactive, CHRM5 PAM 28.1, CHRM4 PAM inactive and M5 antag inactive.
`CCC(CO)(C(=O)OC1CC2CCC(C1)N2C)c1ccccc1` (stereo unspecified) gave CHRM4 agonist inactive, CHRM4 antagonist 99.6, M5 ag inactive, CHRM5 PAM inactive, CHRM4 PAM inactive and M5 antag 99.2.
Screening Cc1nc2ccccc2c(=O)n1-c1c(Cl)cccc1Cl returned CHRM4 agonist inactive, CHRM4 antagonist inactive, M5 ag inactive, CHRM5 PAM inactive, CHRM4 PAM inactive and M5 antag inactive.
`COC(=O)C(O)(c1ccc(NC(=S)NC(=O)c2ccc(Cl)cc2Cl)c(C)c1)C(F)(F)F` (stereo unspecified) gave CHRM4 agonist inactive, CHRM4 antagonist inactive, M5 ag inactive, CHRM5 PAM inactive, CHRM4 PAM inactive and M5 antag 27.
For CC(C)(C)N1Cc2ccccc2C1=N the results were CHRM4 agonist inactive, CHRM4 antagonist inactive, M5 ag inactive, CHRM5 PAM 30.9, CHRM4 PAM inactive and M5 antag inactive.
Screening O=c1[nH]c(=S)n(-c2ccccc2F)c(O)c1C=NCCN1CCNCC1 returned CHRM4 agonist inactive, CHRM4 antagonist inactive, M5 ag inactive, CHRM5 PAM inactive, CHRM4 PAM inactive and M5 antag inactive.
